The values that follow come from ChEMBL document CHEMBL5344437, “Novel Drug Screening Assay for Acanthamoeba castellanii and the Anti-Amoebic Effect of Carbonic Anhydrase Inhibitors” (J Med Chem, 2024).

Common to all, as to format: functional, organism-based
For test [1], the system named is Acanthamoeba castellanii. Nature of the test: Anti-amoebic activity against Acanthamoeba castellanii ATCC 30010 trophozoites assessed as reduction in amoebic growth at 938 nM incubated for 24 to 72 hrs by crystal violet staining based assay. The note with it: time 24-72 hrs. The essentials:
(§1)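 Trophozoites scraped from an axenic PYG culture at +25 °C were plated at 1000 cells per well with an inhibitor dilution series in PYG medium, with a separate plate for each time point (24, 48, 72 h). Cells were fixed with methanol, stained with 0.1% crystal violet, dissolved in 10% acetic acid and read at 590 nm. Two experiments, 6–15 wells per concentration; unpaired t-test versus control at 72 h.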

For test [2], the system named is Acanthamoeba castellanii. Put plainly: Anti-amoebic activity against Acanthamoeba castellanii ATCC 30010 cyst assessed as reduction in cyst survival at 9.38 uM incubated for 24 to 72 hrs by crystal violet staining based assay. The following applies: time 24-72 hrs. The procedure, abridged: (§2)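 Cyst survival: after 24, 48 or 72 h of inhibitor exposure of 1000 cells per well in PYG, the medium-inhibitor solution was moved to a new plate and topped up with fresh medium. It was then incubated 5 days at +25 °C so cysts could excyst. Wells were fixed with methanol, stained with 0.1% crystal violet, eluted with 10% acetic acid and read at 590 nm. Unpaired t-test versus control at 72 h.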

Test [3] relates to Acanthamoeba castellanii. Put plainly: Anti-amoebic activity against Acanthamoeba castellanii ATCC 30010 cyst assessed as inhibition of excystation at 188 nM incubated for 72 hrs by crystal violet staining based assay.
In test [4] the test system is Acanthamoeba castellanii. Put plainly: Anti-amoebic activity against Acanthamoeba castellanii ATCC 30010 trophozoites assessed as reduction in amoebic growth at 100 uM incubated for 24 to 72 hrs by crystal violet staining based assay. The following applies: time 24-72 hrs. The procedure, abridged: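 Trophozoites scraped from steady-state PYG culture, 1000 cells per well in inhibitor-containing PYG, +25 °C, separate plates read at 24, 48, 72 h. Methanol fix, 0.1% crystal violet, 10% acetic acid elution, A590. Two experiments, ≥3 wells each. Unpaired t-test vs drug-free control at 72 h.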

Test [5] deals with Acanthamoeba castellanii. Nature of the test: Anti-amoebic activity against Acanthamoeba castellanii ATCC 30010 cyst assessed as reduction in cyst survival at 1 mM incubated for 24 to 72 hrs by crystal violet staining based assay. The note with it: time 24-72 hrs. The procedure, abridged:
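Scraped PYG-grown cells, 1000 per well, exposed 24, 48 or 72 h at +25 °C. Medium-inhibitor solution then moved to new plates, topped with fresh medium, and held 5 days at +25 °C to allow excystation. Methanol fix, 0.1% crystal violet, 10% acetic acid, A590. Unpaired t-test vs control at 72 h.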

In test [6] the test system is Acanthamoeba castellanii. Nature of the test: Anti-amoebic activity against Acanthamoeba castellanii ATCC 30010 cyst assessed as inhibition of excystation at 100 uM incubated for 72 hrs by crystal violet staining based assay. The procedure, abridged: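 Axenic culture in PYG medium at +25 °C, grown past peak density to induce encystment; 1000 cysts per well added to inhibitor diluted in PYG, incubated 72 h at +25 °C. Methanol fix, 0.1% crystal violet stain (remaining cysts washed off), dissolve in 10% acetic acid, absorbance 590 nm. Unpaired t-test vs drug-free control; 6 replicates.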

Test [7] deals with Acanthamoeba castellanii. Put plainly: Anti-amoebic activity against Acanthamoeba castellanii ATCC 30010 trophozoites assessed as reduction in amoebic growth at 15.6 uM incubated for 24 to 72 hrs by crystal violet staining based assay. The following applies: time 24-72 hrs. The essentials:
as §1

The test system of test [8] is Acanthamoeba castellanii. Nature of the test: Anti-amoebic activity against Acanthamoeba castellanii ATCC 30010 cyst assessed as reduction in cyst survival at 7.81 to 250 uM incubated for 24 to 72 hrs by crystal violet staining based assay. The following applies: dose 7.81-250 µM, time 24-72 hrs. The procedure, abridged:
as §2

The test system of test [9] is Acanthamoeba castellanii. Put plainly: Anti-amoebic activity against Acanthamoeba castellanii ATCC 30010 cyst assessed as reduction in cyst survival at >= 500 uM incubated for 24 to 72 hrs by crystal violet staining based assay. The following applies: time 24-72 hrs. The procedure, abridged: as §2
The test system of test [10] is Acanthamoeba castellanii. Nature of the test: Anti-amoebic activity against Acanthamoeba castellanii ATCC 30010 cyst assessed as inhibition of excystation at >= 62.5 uM incubated for 72 hrs by crystal violet staining based assay.
Test [11] has as its system Acanthamoeba castellanii. Put plainly: Anti-amoebic activity against Acanthamoeba castellanii ATCC 30010 trophozoites assessed as reduction in amoebic growth at 100 nM incubated for 24 to 72 hrs by crystal violet staining based assay. The note with it: time 24-72 hrs. The essentials: as §1
Test [12] relates to Acanthamoeba castellanii. Nature of the test: Anti-amoebic activity against Acanthamoeba castellanii ATCC 30010 cyst assessed as reduction in cyst survival at […] incubated for 24 to 72 hrs by crystal violet staining based assay. The following applies: time 24-72 hrs. The essentials: as §2
For test [13], the system named is Acanthamoeba castellanii. Nature of the test: Anti-amoebic activity against Acanthamoeba castellanii ATCC 30010 cyst assessed as inhibition of excystation at 10 uM incubated for 72 hrs by crystal violet staining based assay.
Test [14] has as its system Acanthamoeba castellanii. Nature of the test: Anti-amoebic activity against Acanthamoeba castellanii ATCC 30010 trophozoites assessed as reduction in amoebic growth at 1 to 100 nM incubated for 24 to 72 hrs by crystal violet staining based assay. The note with it: dose 1-100 nM, time 24-72 hrs. The essentials:
as §1

The test system of test [15] is Acanthamoeba castellanii. Put plainly: Anti-amoebic activity against Acanthamoeba castellanii ATCC 30010 trophozoites assessed as reduction in amoebic growth at 1 to 100 uM incubated for 24 to 72 hrs by crystal violet staining based assay. The note with it: dose 1-100 µM, time 24-72 hrs. The procedure, abridged: as §1
In test [16] the test system is Acanthamoeba castellanii. Put plainly: Anti-amoebic activity against Acanthamoeba castellanii ATCC 30010 cyst assessed as inhibition of excystation at >= 10 uM incubated for 72 hrs by crystal violet staining based assay.

Structures are written as SMILES. Active and inactive are the calls of the source. The calls are words filed in the database; no cut-off is given here.

With `CCOc1ccc2nc(S(N)(=O)=O)sc2c1`, the outcome in the test on Acanthamoeba castellanii [1], with Acanthamoeba castellanii [2] and in the test on Acanthamoeba castellanii [3] was Active.

Consider `CC(=O)Nc1nnc(S(N)(=O)=O)s1`, for which the result in the test with Acanthamoeba castellanii [4], in the test on Acanthamoeba castellanii [5] and in the test on Acanthamoeba castellanii [6] was Active.

In the case of `NN1CCN(NC(=S)S)CC1`, the result in the test on Acanthamoeba castellanii [7], in the test with Acanthamoeba castellanii [9] and in the test with Acanthamoeba castellanii [10] was Active. The outcome in the test on Acanthamoeba castellanii [8] was inactive.

Turning to `CCN[C@H]1C[C@H](C)S(=O)(=O)c2sc(S(N)(=O)=O)cc21`, the result in the test on Acanthamoeba castellanii [11], in the test with Acanthamoeba castellanii [12] and in the test on Acanthamoeba castellanii [13] was Active.

For `CCN[C@H]1CN(CCCOC)S(=O)(=O)c2sc(S(N)(=O)=O)cc21`, the outcome with Acanthamoeba castellanii [14] and in the test with Acanthamoeba castellanii [15] was inactive. Moreover, the outcome with Acanthamoeba castellanii [16] was Active.
